{"source": "PubChem BioAssay AID1556", "about": "(The Scripps Research Institute Molecular Screening Center, 2009)", "note": "Hit rate of the full screen: of about 290,000 compounds, about 1,300 (0.45%) were called active. Only a selection was taken, and actives are over-represented in it overall. A number with no mark means an inactive call.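 Rule for the calls: active = inhibition above the mean plus 3 SD of all compounds in the same screening run (cut at about 4.5% in these data); inactive = the rest.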"}
{"test_system": "metallo-beta-lactamase IMP-1 (Pseudomonas aeruginosa)", "experiment": "IMP-1 metallo-beta-lactamase inhibitors, primary screen, biochemical, epi-absorbance readout, Pseudomonas aeruginosa enzyme (AID 1556);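 note: 0% = IMP-1 with DMSO and 100% = DMSO wells lacking enzyme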", "details": "purified IMP-1, nitrocefin hydrolysis, epi-absorbance fluorescence; at 5.6 µM; hits give high values", "procedure,_shortened": "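Assay system: purified recombinant IMP-1 beta-lactamase. Input: IMP-1 0.2 nM before substrate addition. Buffer or medium: Zinc- and detergent-supplemented HEPES buffer, pH 7.1. Schedule: 25 °C, 15 min preincubation, 25 min reaction. Signal: Epi-absorbance fluorescence, 480 nm excitation, 530 nm emission. Evaluation: percent inhibition from optical density relative to buffer-blank wells.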"}
{"compound": "CCOc1ccc(-n2c(SCC(=O)Nc3ccc(OC)cc3)nc3sc4c(c3c2=O)CCN(C)C4)cc1", "inhibition": "7.22% (active)"}
{"compound": "CCOC(=O)c1cnc(SCC(=O)Nc2cccc(OC)c2)nc1N", "inhibition": "-1.9%"}
{"compound": "CC(C)OCCCNC(=O)C1CC(=O)N(C2CCCCCCC2)C1", "note": "(centres undefined)", "inhibition": "-4.36%"}
{"compound": "O=C1c2ccccc2C(=O)N1c1cccc2ccccc12", "inhibition": "-2.06%"}
{"compound": "CCSc1nnc(SCC(=O)NNC(=O)c2ccccc2F)s1", "inhibition": "-3.43%"}
{"compound": "O=C(CSc1nnnn1-c1ccc(O)cc1)N1N=C(c2ccc3ccccc3c2)CC1c1ccccc1", "note": "(centres undefined)", "inhibition": "-2.75%"}
{"compound": "CCc1ccc(NC(=O)Cn2nnc(C(=O)NCc3ccc4c(c3)OCO4)c2N)cc1", "inhibition": "0.66%"}
{"compound": "CC(=O)NC1=NC(=O)CS1", "inhibition": "12.7% (active)"}
{"compound": "CN(CC1CCCO1)S(=O)(=O)c1ccc(C(=O)Nc2ccc(F)cc2)cc1", "note": "(centres undefined)", "inhibition": "-2.19%"}
{"compound": "COc1ccc(OC)c(S(=O)(=O)N2CCCC(C(=O)NCCc3ccccc3)C2)c1", "note": "(centres undefined)", "inhibition": "-0.65%"}
{"compound": "COc1ccc(C2c3[nH]c4ccccc4c3C[C@H]3C(=O)N(CC(C)C)CC(=O)N23)c(OC)c1", "note": "(some centres undefined)", "inhibition": "-2.7%"}
{"compound": "NS(=O)(=O)c1ccc(NC(=O)COC(=O)c2c3c(nc4ccccc24)/C(=C\\c2ccc4c(c2)OCO4)CCC3)cc1", "inhibition": "28% (active)"}
{"compound": "Cc1cc(Cl)ccc1OCCCC(=O)Nc1cccc(-n2cnnn2)c1", "inhibition": "-1.81%"}
{"compound": "CCCc1cc(=O)oc2c(C)c(OCC(=O)NCc3ccccn3)ccc12", "inhibition": "-4.36%"}
{"compound": "COc1ccc(S(=O)(=O)N2CCOC2CNC(=O)C(=O)NCc2ccncc2)cc1C", "note": "(centres undefined)", "inhibition": "-3.35%"}
{"compound": "O=C(COC(=O)c1ccc(N2CCCC2=O)cc1)c1ccc(OC(F)F)cc1", "inhibition": "-0.84%"}
{"compound": "Cc1c(CCC(=O)O)c(=O)oc2cc(OCc3ccc(Br)cc3)ccc12", "inhibition": "-4.45%"}
{"compound": "COc1ccccc1CC(=O)Nc1ccc(S(=O)(=O)N2CCCC2)cc1", "inhibition": "-1.76%"}
{"compound": "COCCOC(=O)C1=C(C)NC(=O)NC1c1ccc(Cl)cc1", "note": "(centres undefined)", "inhibition": "-2.42%"}
{"compound": "CCOc1ccc(N/C=C/C(=O)c2ccccc2)cc1", "inhibition": "-2.54%"}
{"compound": "Cc1ccnc(NC(=O)CCNS(=O)(=O)c2ccc(C)c(C)c2)c1", "inhibition": "-3.48%"}
{"compound": "O=C(Nc1ccccc1-c1nnn(CC(=O)N2CCCc3ccccc32)n1)c1cccc(Cl)c1", "inhibition": "-0.16%"}
{"compound": "O=C(Nc1ccc(-c2cscn2)cc1)C1CCCN(Cc2ccc(CO)o2)C1", "note": "(centres undefined)", "inhibition": "-1.8%"}
{"compound": "Cn1cccc1/C=C1\\SC(=O)N(CC(=O)Nc2ccc(F)cc2)C1=O", "inhibition": "-1.78%"}
{"compound": "COc1ccc(Cl)cc1S(=O)(=O)Nc1cccc(C(=O)O)c1", "inhibition": "-2.2%"}
{"compound": "CC1CCN(C(=O)CCNC(=O)c2ccccc2)CC1", "inhibition": "-1.09%"}
{"compound": "COc1cc(-c2cc(C(=O)OCC(=O)Nc3ccc4c(c3)OCO4)c3ccccc3n2)cc(OC)c1OC", "inhibition": "-2.57%"}
{"compound": "CCOc1cccc(/C=N/N2C(=O)CSC2=S)c1O", "inhibition": "-2.38%"}
{"compound": "COc1cc(/C=C2\\CCCc3c2nc2ccccc2c3C(=O)O)cc(Cl)c1O", "inhibition": "-1.14%"}
{"compound": "O=C(N/N=C\\c1cccnc1)c1cc(-c2ccccc2)nc2c(Cl)cccc12", "inhibition": "-3.33%"}
{"compound": "COC(=O)c1cc(C(=O)NC(C)C2CC3CCC2C3)cc([N+](=O)[O-])c1", "note": "(centres undefined)", "inhibition": "-3.23%"}
{"compound": "COc1cc(C(=S)N2CCOCC2)cc(OC)c1OC(=O)c1ccc([N+](=O)[O-])cc1[N+](=O)[O-]", "inhibition": "-5.07%"}
{"compound": "N#Cc1c(Cl)nc(-c2cccnc2)nc1-c1ccccc1", "inhibition": "9.55% (active)"}
{"compound": "Cc1nc2sc(C(=O)c3ccccc3)c(N)c2c2c1CCCC2", "inhibition": "-2.49%"}
{"compound": "Cc1cc([N+](=O)[O-])ccc1NC(=O)c1ccc(NC(=O)C(C)C)cc1", "inhibition": "-0.19%"}
{"compound": "CN(C)c1ccnc2sc(C(=O)c3ccccc3)c(N)c12", "inhibition": "-4.61%"}
{"compound": "Cc1ccc(C(=O)NCC(=O)OCc2nnc(-c3ccccc3)o2)cc1", "inhibition": "-0.31%"}
{"compound": "CN(C)/N=C/c1cc(Cl)cc([N+](=O)[O-])c1O", "inhibition": "4.62% (active)"}
{"compound": "COC(=O)c1nc(NC(=O)c2ccc(C(C)(C)C)cc2)n[nH]1", "inhibition": "-2.13%"}
{"compound": "CC(C)N(C(=O)Cn1cc(S(=O)(=O)CC(=O)N2CCOCC2)c2ccccc21)C(C)C", "inhibition": "1.49%"}
{"compound": "CS(=O)(=O)N1CCN(C(=O)CSc2ccccc2)CC1", "inhibition": "-2.52%"}
{"compound": "O=C(Nc1ccccc1Cc1ccccc1)c1ccc2c(c1)SC1=NS(=O)(=O)CCN12", "inhibition": "-3.52%"}
{"compound": "c1ccc(-c2nccc(-c3ccc(-n4cnc5ccccc54)cc3)n2)nc1", "inhibition": "15.8% (active)"}
{"compound": "CCc1ccc(OCC(=O)NCC(c2ccc(Cl)cc2)N2CCCCC2)cc1", "note": "(centres undefined)", "inhibition": "-1.02%"}
{"compound": "O=C(NCc1cccs1)c1ccc(CS(=O)Cc2ccccc2Cl)o1", "note": "(centres undefined)", "inhibition": "-3%"}
{"compound": "Cc1cc(C)nc(N2C(=O)CC(Cc3ccccc3)C2=O)n1", "note": "(centres undefined)", "inhibition": "-2.26%"}
{"compound": "Cc1ccc(CNC(=O)C(=O)c2cn(CC(=O)N3CCOCC3)c3ccccc23)cc1", "inhibition": "-2.82%"}
{"compound": "COc1ccc(C(=O)NNC(=O)c2cnccn2)cc1[N+](=O)[O-]", "inhibition": "5.35% (active)"}
{"compound": "Cc1ccc(CNC(=O)C2CCN(S(=O)(=O)c3ccc4nc5c(c(C(=O)O)c4c3)CC(C)CC5)CC2)cc1", "note": "(centres undefined)", "inhibition": "5.35% (active)"}
{"compound": "COc1ccccc1-c1sc2ccccc2c1-c1ccc(C(C)=O)cc1", "inhibition": "1.15%"}
{"compound": "O=C(CN1CCOc2ccccc21)N1CCC(Cc2ccccc2)CC1", "inhibition": "-0.27%"}
{"compound": "COc1ccc(NC(=O)Cn2ncn3c(cc4ccccc43)c2=O)c(OC)c1OC", "inhibition": "-2.6%"}
{"compound": "CC1=C(C(=O)OCC2CCCCC2)C(c2ccc(F)cc2)NC(=O)N1", "note": "(centres undefined)", "inhibition": "28.3% (active)"}
{"compound": "Cc1nn(-c2cc(Cl)ccc2N)c(=O)c2ccccc12", "inhibition": "-2.53%"}
{"compound": "Cc1ccnc(NC(=O)c2ccco2)n1", "inhibition": "29.4% (active)"}
{"compound": "COc1cccc(CNS(=O)(=O)c2ccc3c(c2)N(C(C)=O)CCS3)c1", "inhibition": "0.57%"}
{"compound": "CC(=O)N1c2ccc(S(=O)(=O)N3CCC(C(=O)NCc4ccc(F)cc4)CC3)cc2CC1C", "note": "(centres undefined)", "inhibition": "-3.57%"}
{"compound": "O=[N+]([O-])c1cc(Cl)cc(/C=N/NC(=S)Nc2cc(S(=O)(=O)N3CCOCC3)ccc2Cl)c1O", "inhibition": "-0.24%"}
{"compound": "CC(NC(=O)COc1ccc(-c2ccccc2)cc1)C1CCCO1", "note": "(centres undefined)", "inhibition": "-0.53%"}
